In PubChem BioAssay AID2300 (The Scripps Research Institute Molecular Screening Center, 2010):
In all, about 320,000 compounds went through this assay and about 380 (0.12%) were called active. This excerpt belongs to a sample that is enriched for actives. Unmarked numbers belong to inactive results.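 How the source made its calls: active means percent inhibition above the cutoff of mean plus 3 SD of all tested compounds, set per screening campaign (cut at about 20% in these data); inactive means the rest.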

These molecules were tested against Photoreceptor-specific nuclear receptor (Homo sapiens) (UniProt Q9Y5X4) (assay: inhibitors of NR2E3-RetCOR corepressor binding, primary screen, NR2E3 agonist project, biochemical, TR-FRET, GST-NR2E3, biotin-RetCOR (AID 2300;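 further: 0% = DMSO wells and 100% = biotin wells as full block of FRET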)). Details: 1536-well, at 4.78 µM, active compounds read high.
Sequence of Photoreceptor-specific nuclear receptor (Homo sapiens) (Q9Y5X4 whole entry, looked up): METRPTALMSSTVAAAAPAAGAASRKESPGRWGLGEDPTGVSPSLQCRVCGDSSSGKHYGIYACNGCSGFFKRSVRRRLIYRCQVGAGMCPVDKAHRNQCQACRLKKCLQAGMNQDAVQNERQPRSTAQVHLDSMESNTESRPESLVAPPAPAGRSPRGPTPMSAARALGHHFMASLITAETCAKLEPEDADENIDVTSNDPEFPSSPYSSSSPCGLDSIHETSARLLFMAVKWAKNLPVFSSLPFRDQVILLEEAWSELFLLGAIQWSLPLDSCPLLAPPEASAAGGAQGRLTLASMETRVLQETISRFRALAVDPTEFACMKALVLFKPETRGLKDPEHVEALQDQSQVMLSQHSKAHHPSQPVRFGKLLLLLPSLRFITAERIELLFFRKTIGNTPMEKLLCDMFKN
Summary of the method: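 system = GST-tagged NR2E3 plus biotinylated RetCOR corepressor | input = 1.35 nM GST-NR2E3 | also added = 7 nM biotin-RetCOR | schedule = 5 h incubation at 4 °C | measured by = TR-FRET with europium anti-GST and streptavidin-D2, 340 nm excitation | read-out = percent loss of FRET ratio relative to control wells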

Point of comparison: `Cc1ccc(C(=O)Nc2ccc(C)c(S(=O)(=O)N(C)C)c2)s1`, inhibition of corepressor binding -3.92%. Against it:
- Cc1ccn(C(CC(=O)c2ccc(Br)cc2)C(=O)O)n1 (stereo not given) — higher, 0.75%
- CC(C)CCNc1nc(N2CCCC2)c2c(c1C#N)CCN(C)C2 — higher, -2.99%
- CCc1ccnc(NS(=O)(=O)c2ccc3c(c2)OCCO3)c1 — higher, -3.2%
- CCN(C(=O)COC(=O)/C=C/c1nc2ccccc2s1)C1CCS(=O)(=O)C1 (stereo not given) — higher, -1.91%
- C[C@@H](NC(=O)c1nc[nH]c1C(=O)N1CCN(C(=O)OC(C)(C)C)CC1)c1ccccc1 — higher, 0.22%
- N#C/C(=C/c1ccc(Cl)cc1)NC(=O)c1ccccc1 — higher, 0.97%
- CSc1sc(C(=O)NC(=O)NCc2cccnc2)c(C)c1-c1ccon1 — lower, -5.08%
- CCOc1ccc(OCC)c(NC(=O)C(NS(=O)(=O)c2ccc3c(c2)oc(=O)n3C)C(C)C)c1 (stereo not given) — higher, 5.32%
- CCN(CC)S(=O)(=O)c1ccc(N(C)Cc2cccc(OC)c2OC)nc1 — higher, -0.21%
- COc1ccccc1C(=O)Nc1ccnn1C1CCN(Cc2cnn(C)c2)CC1 — higher, -1.2%
- O=[N+]([O-])c1ccc(Oc2ccc(F)cc2Br)c2ccncc12 — higher, 3.74%
- O=C(COC(=O)CNS(=O)(=O)c1ccc(F)c(F)c1F)NC1CCCC1 — higher, 1.54%
- CCC1(CC)Cc2ccccc2-c2nc(CCl)[nH]c(=O)c21 — higher, -2.67%
- CC1(C)Cc2ccccc2-c2nc(CN3CCOCC3)[nH]c(=O)c21 — higher, 0.32%
- Cc1ccc(Sc2ccncc2S(N)(=O)=O)cc1 — higher, 0.79%
- Cn1cc(CN2CCCC(CO)C2)c(-c2ccc(Oc3ccccc3)cc2)n1 (stereo not given) — higher, -0.36%
- COc1ccc(C2c3[nH]c4ccccc4c3CCN2CCCn2cccn2)cc1C (stereo not given) — higher, 1.77%
- CCc1ccc(NC(=O)CN2CCC(C(=O)c3ccc(OC)cc3)CC2)cc1 — higher, 4.08%
- CC[C@@H](C)[C@@H](C(=O)N1CCN(C(=O)OC(C)(C)C)CC1)n1cc(CCC(=O)O)nn1 — higher, 2.89%
- O=c1[nH]c(CCl)nc2cc(-c3ccc(Cl)cc3)sc12 — higher, 1.58%
- COc1ccc(CNC(=O)CN(Cc2ccc(Cl)cc2)S(C)(=O)=O)cc1 — higher, -2.12%
- CCCC(=O)n1nc(NCc2ccc(OC)cc2)nc1NCc1ccc(OC)cc1 — higher, -0.61%
- COc1ccc(NC(=O)CN2C(=O)C(c3ccccc3)=NC23CCCCCC3)cc1OC — higher, 1.4%
- O=C(CCc1ccc(S(=O)(=O)N2CCOCC2)cc1)Nc1ccc2ccccc2c1 — higher, 0.61%
- O=C(C(Cc1ccccc1)n1cccc1)N1CCN(C2CCCCC2)CC1 (stereo not given) — higher, -0.53%
- O=C(/C=N/O)Nc1ccccc1 — lower, -4.21%
- O=C(COC(=O)c1ccc(NS(=O)(=O)c2cccs2)cc1O)Nc1ccc(F)cc1 — higher, 0.61%
- Cc1cc(C)n(CC(C)NCc2c(C(=O)N3CCOCC3)nc3c(C)cccn23)n1 (stereo not given) — higher, -0.74%
- COc1cc(C(=O)NCC(c2ccco2)N2CCCC2)ccc1OCc1ccccc1 (stereo not given) — higher, 2.49%
- CCOC(=O)c1c(NC(=O)CN2C(=O)NC3(CCC(C)CC3)C2=O)sc(C)c1CC (stereo not given) — higher, 1.08%
- O=C(COc1coc(CN2CCN(c3ccccc3F)CC2)cc1=O)N1CCc2ccccc21 — higher, -1.02%
- CN(C(=O)CSc1nnc(Nc2ccccc2)s1)C1CCS(=O)(=O)C1 (stereo not given) — higher, 0.29%
- Cc1ccc(S(=O)(=O)NC2(C(F)(F)F)NC(=O)N(CCc3ccccc3)C2=O)cc1 (stereo not given) — higher, 1.1%
- COc1ccc(-c2cc(C(=O)N/N=C/c3cccnc3)c3ccccc3n2)c(OC)c1 — higher, 6.06%
- O=C(Nc1cc(S(=O)(=O)N2CCOCC2)ccc1Cl)c1cc(=O)c2ccccc2o1 — higher, 1.24%
- O=C(NCCCN1CCOCC1)C1CCCN(S(=O)(=O)N2CCCCC2)C1 (stereo not given) — higher, 0.58%
- CN(Cc1ccccc1F)C(=O)C(Cc1ccccc1)NC(=O)c1ccccc1 (stereo not given) — higher, 0.68%
- N=c1n(CCc2ccccc2)c2ccccc2n1Cc1ccccc1F — lower, -5.83%
- CCOc1ccc(CCNC(=O)C2=C(C)C(=O)OC23CCC(C)CC3)cc1OCC (stereo not given) — higher, -3.37%
- O=C1C(=O)N(CCN2CCOCC2)C(c2ccccn2)/C1=C(/O)c1ccc(Cl)cc1 (stereo not given) — higher, -1.05%
- O=C1C(=O)N(CCCN2CCOCC2)C(c2ccc([N+](=O)[O-])cc2)/C1=C(\O)c1ccc2c(c1)OCCO2 (stereo not given) — higher, 2.15%
- Cc1ccc(-c2nc(CSCC(=O)NC3CCN(Cc4ccccc4)CC3)c(C)o2)cc1 — higher, 1.78%
- CCN(CC)Cc1csc2ccc(Br)cc12 — higher, -3.8%
- CCOc1cc(C2/C(=C(/O)c3ccc(S(=O)(=O)N4CCCCC4)cc3)C(=O)C(=O)N2CCOC)ccc1O (stereo not given) — higher, 0.08%
- O=C(NCc1ccccn1)c1ccc2nc(-c3ccco3)c(-c3ccco3)nc2c1 — higher, 9.85%
- CCOc1cc(NC(=S)NCCCOC)c(OCC)cc1NC(=O)c1ccco1 — higher, 1.79%
- CCOc1cc(C(=O)Nc2ccc(S(=O)(=O)Nc3cnc4ccccc4n3)cc2)cc(OCC)c1OCC — higher, 0.9%
- CCCOn1c(-n2nc(C)cc2C)nc2ccccc2c1=O — higher, -0.33%
- COc1ccc2c3c1O[C@H]1C[C@@H](O)C=C[C@@]31CCN(C)C2 — higher, 4.69%
- O=C(CCN1C(=O)c2ccncc2C1=O)Nc1cc(F)ccc1F — higher, -0.36%
- CCCC(=O)N1CCC(CCC(=O)NC2CC2)CC1 — higher, 0.01%
- Cc1ccc(C(=O)COC(=O)c2cccc(N3C(=O)c4c(C)nc5ccccc5c4C3=O)c2)cc1C — lower, -4.34%
- COc1ccc(C(C(=O)NC2CCCCC2)N(C(=O)CCl)c2ccccc2Cl)cc1 (stereo not given) — higher, 3.2%
- CCCOC1CCCN(Cc2cn(C)nc2-c2ccccc2F)C1 (stereo not given) — higher, -1.73%
- CC1C(=O)Nc2ccccc2N1C(=O)c1c(F)cccc1F (stereo not given) — higher, 0.31%
- CCCCCCSc1nsc(N)n1 — higher, 3.46%
- CC1CCN(S(=O)(=O)c2ccc3c(c2)n(C)c(=O)n3C)CC1 — higher, 0.8%
- CCc1cc2c(SCC(=O)Nc3ncc(Cl)c(C)c3Cl)ncnc2s1 — higher, 2.24%
- CCc1ccc(S(=O)(=O)Nc2cc3c(cc2N2CCCCC2)n(C)c(=O)c(=O)n3C)cc1 — higher, -2.2%

`CC1(C)Cc2ccccc2-c2[nH]c(=S)[nH]c(=O)c21` was tested, and the inhibition of corepressor binding was 49.1% (active).
With `CN(Cc1ccccc1)Cc1ccccc1F` the inhibition of corepressor binding was 24.1% (active).
`O=C1C(=O)N(CCN2CCOCC2)C(c2cccc(Cl)c2)/C1=C(/O)c1ccc2c(c1)OCO2` (stereo not given) was tested, and the inhibition of corepressor binding was 31.6% (active).
`COCCNC(=O)Nc1ccc2nc(-c3ccco3)c(-c3ccco3)nc2c1` was tested, and the inhibition of corepressor binding was 30.4% (active).
For `CC[N+](C)(CC)CCC[n+]1c(-c2ccccc2)c2cc(N)ccc2c2ccc(N)cc21`, the inhibition of corepressor binding was 41.5% (active).
